The source made the active and inactive calls.

We go through ten compounds from ChEMBL document CHEMBL3407440, “Monocarbonyl analogs of curcumin inhibit growth of antibiotic sensitive and resistant strains of Mycobacterium tuberculosis” (Eur J Med Chem, 2015).

For data set [1], the system named is Mycobacterium marinum. The data set is described as follows: Antituberculosis activity against rifampicin-resistant Mycobacterium marinum assessed as growth inhibition after 72 hrs by liquid culture assay. Type of data set: functional, organism-based. In a few lines: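 Rifampicin-resistant Mm 1218R^rifR cultured in 7H9-ADC broth with DMSO, rifampicin or analog at varied concentrations for 72 h. Growth read as OD600 and normalized to untreated culture; IC50 derived. Mean ± SEM of three experiments.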

The test system of data set [2] is Mycobacterium tuberculosis. Briefly: Antituberculosis activity against Mycobacterium tuberculosis Beijing F2 assessed as growth inhibition after 72 hrs by liquid culture assay. Type of data set: functional, organism-based. Conditions: Beijing F2, 72 h.
Data set [3] concerns Mycobacterium tuberculosis. The data set is described as follows: Antituberculosis activity against Mycobacterium tuberculosis H37Rv assessed as zone of inhibition at 100 mM incubated for 28 days by disk diffusion assay. It is filed as functional, organism-based. The conditions noted are these: 672 h. In short, it runs like this: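 Disk diffusion on Mtb H37Rv plates: disk loaded with 100 mM analog, plates incubated 28 days at 37 °C, then zone of inhibition measured.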

Data set [4] can be described thus: Cmax in CD1 male mouse at 50 mg/kg, po. It is filed as ADME, organism-based. Also noted: dose 50 mg/kg, route oral. Conditions: in vivo.
Data set [5] concerns Mycobacterium marinum. Briefly: Antituberculosis activity against Mycobacterium marinum assessed as diameter of zone of inhibition at 100 mM incubated for 7 days by disk diffusion assay. Type of data set: functional. Conditions: 168 h, read-out: DIZ. In a few lines:
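Mm 1218R grown in 7H9-ADC (0.025% Tween 80) to OD600 0.35, diluted to OD600 0.04, spread on 7H10-OADC agar and air-dried 10 min. A 6 mm disk received 10 µl of 100 mM analog (in DMSO or water). Plates were incubated 7 days at 30 °C in 5% CO2 (legend: 32 °C), three plates per analog. The bacteria-free zone around the disk was measured.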

In data set [6] the test system is Mycobacterium marinum. The data set is described as follows: Antituberculosis activity against Mycobacterium marinum assessed as growth inhibition after 72 hrs by liquid culture assay. It is filed as functional, organism-based. In a few lines: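 Mm 1218R grown in 7H9-ADC (0.025% Tween 80) to OD600 0.35, then diluted to OD600 0.04. Cultured 72 h with analog in DMSO at 0.780–100 µM (twofold steps), in duplicate, alongside no-drug and 1% DMSO vehicle controls. Mean ± SEM of three experiments.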

The nature of data set [7]: Tmax in CD1 male mouse at 50 mg/kg, po. It is filed as ADME, organism-based. Details: dose 50 mg/kg, route oral. Conditions: in vivo.
Data set [8] deals with Mycobacterium tuberculosis. The data set is described as follows: Antituberculosis activity against Mycobacterium tuberculosis H37Rv assessed as growth inhibition after 72 hrs by liquid culture assay. Type of data set: functional, organism-based.
A short description of data set [9]: Half life in CD1 male mouse at 50 mg/kg, po. Type of data set: ADME, organism-based. Also noted: dose 50 mg/kg, route oral. The conditions noted are these: in vivo.
Data set [10] concerns Mycobacterium marinum. The data set is described as follows: Potentiation of antituberculosis activity against Mycobacterium marinum assessed as UBS-109-induced growth inhibition at 0.3 uM after 72 hrs by liquid culture assay. It is filed as functional, organism-based. In a few lines: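 Mm cultured in 7H9-ADC broth with rifampicin (0.250–4 µg/mL) alone or combined with analog (6.250–100 µM), in duplicate, with no-drug and 1% DMSO controls. OD600 read after 72 h and normalized to vehicle. Combinations compared with each agent alone by nonparametric ANOVA. Mean ± SEM of three experiments.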

A short description of data set [11]: Cmax in Swiss Webster male mouse at 12.5 mg/kg, ip. Details: dose 12.5 mg/kg, route intraperitoneal. Type of data set: ADME, organism-based. The conditions noted are these: in vivo.
Data set [12] can be described thus: Tmax in Swiss Webster male mouse at 12.5 mg/kg, ip. The conditions noted are these: in vivo. Also noted: dose 12.5 mg/kg, route intraperitoneal. Type of data set: ADME, organism-based.
Data set [13] in a line: Half life in Swiss Webster male mouse at 12.5 mg/kg, ip. Details: dose 12.5 mg/kg, route intraperitoneal. Type of data set: ADME, organism-based. Conditions: in vivo.
A short description of data set [14]: Tmax in CD2F1 male mouse at 10 mg/kg, ip. It is filed as ADME, organism-based. Details: dose 10 mg/kg, route intraperitoneal. Conditions: in vivo.
Data set [15] can be described thus: Tmax in CD2F1 male mouse at 10 mg/kg, po. It is filed as ADME, organism-based. Also noted: dose 10 mg/kg, route oral. Conditions: in vivo.
The nature of data set [16]: Half life in CD2F1 male mouse at 10 mg/kg, ip. It is filed as ADME, organism-based. Also noted: dose 10 mg/kg, route intraperitoneal. Conditions: in vivo.
The nature of data set [17]: Cmax in CD2F1 male mouse at 10 mg/kg, ip. Also noted: dose 10 mg/kg, route intraperitoneal. Conditions: in vivo. It is filed as ADME, organism-based.
A short description of data set [18]: Cmax in CD2F1 male mouse at 10 mg/kg, po. Details: dose 10 mg/kg, route oral. Type of data set: ADME, organism-based. The conditions noted are these: in vivo.
Data set [19] in a line: Half life in CD2F1 male mouse at 10 mg/kg, po. Type of data set: ADME, organism-based. Details: dose 10 mg/kg, route oral. Conditions: in vivo.

One may read the IC50 as the concentration needed to halve the response being measured. A word on the Cmax: it is the highest concentration seen after dosing. Broadly, the Tmax is the time from dosing to the highest level. Usually half-life stands for the time needed for the level to fall by half in the phase considered. Low readings indicate fast loss, high ones slow loss. For the compound `CN1C/C(=C\c2ccccn2)C(=O)/C(=C/c2ccccn2)C1`, the IC50 was 4 µM in the data set with Mycobacterium marinum [1]; 20 µM in [2]; 4 µM in [3]; 10 µM in the data set with Mycobacterium marinum [6]; 10 µM in [8]. In addition, the Cmax in [4] came to 131 ng/mL. Moreover, the zone of inhibition at 100000 µM with Mycobacterium marinum [5] came to 5.7 mm. Moreover, the Tmax in [7] is 0.5 h. In addition, the half-life in data set [9] worked out at 3.7 h.
As for `COC(=O)CCC(=O)N1C/C(=C\c2ccccc2F)C(=O)/C(=C/c2ccccc2F)C1`, in the data set with Mycobacterium marinum [5], the zone of inhibition at 100000 µM was 1.8 mm.
With `CN1C/C(=C\c2ccccc2F)C(=O)/C(=C/c2ccccc2F)C1`, the zone of inhibition at 100000 µM in the data set with Mycobacterium marinum [5] was found to be 1.4 mm.
As to `CO[C@H]1/C=C/O[C@@]2(C)Oc3c(C)c(O)c4c(O)c(c(/C=N/N5CCN(C)CC5)c(O)c4c3C2=O)NC(=O)/C(C)=C\C=C\[C@H](C)[C@H](O)[C@@H](C)[C@@H](O)[C@@H](C)[C@H](OC(C)=O)[C@@H]1C`, the outcome in the data set with Mycobacterium marinum [10] was inactive.
Regarding `O=C1/C(=C/c2ccccn2)CNC[C@H]1Cc1ccccn1`, in the data set on Mycobacterium marinum [5], the zone of inhibition at 100000 µM worked out at 4.6 mm. Further, the IC50 in the data set on Mycobacterium marinum [6] stood at 50 µM.
Turning to `COc1cc(/C=C/C(=O)CC(=O)/C=C/c2ccc(O)c(OC)c2)ccc1O` [CURCUMIN], the zone of inhibition at 100000 µM in the data set on Mycobacterium marinum [5] was 1.1 mm.
Take `O=C1C(Cc2ccccn2)CNCC1Cc1ccccn1` (stereo unspecified): in the data set with Mycobacterium marinum [5], the zone of inhibition at 100000 µM was 0 mm.
Regarding `O=C1/C(=C/c2ccccn2)CSC/C1=C\c1ccccn1`, in the data set on Mycobacterium marinum [5], the zone of inhibition at 100000 µM was found to be 2.7 mm.
`O=C1/C(=C/c2ccccn2)CNC/C1=C\c1ccccn1`: the highest concentration (Cmax) in data set [11] turned out to be 1070 ng/mL. Besides, in the data set with Mycobacterium marinum [5], the zone of inhibition at 100000 µM came out at 4.7 mm. Moreover, the Tmax in [12] is 0.25 h. This compound also showed a half-life in data set [13] of 2.2 h.
In the case of `O=C1/C(=C/c2ccccc2F)CNC/C1=C\c1ccccc1F`, the Tmax in data set [14] and in data set [15] was 3 min in each case. Besides, the results for the half-life in data set [16] and in data set [19] were 3.65 h and 2.95 h, respectively. Further, the figures for the Cmax in data set [17] and in data set [18] were 259 ng/mL and 275 ng/mL, respectively. In addition, the IC50 in data set [2] was 50 µM; with Mycobacterium marinum [6], 25 µM; in [8] it was 20 µM. The zone of inhibition at 100000 µM in the data set on Mycobacterium marinum [5] came out at 2.6 mm.
